Source: PubChem (Broad Institute)
N-glyco inh = N-linked glycosylation inhibition. D54 ERlucT glycosylation luciferase reporter, 24 h; percent of 100 nM tunicamycin response. reporter increase, % at 12.5 µM. 0.23% of 360,000 active. AID 588692;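 active means mean luciferase reporter signal, scaled so untreated is 0 and the glycosylation-blocking control 100, at or above a set limit in every replicate; inconclusive means mean reaches the limit but not every replicate does; inactive means mean below the limit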;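 further: luciferase carries N-glycosylation sites so blocking glycosylation raises the light; 0% = median of neutral control wells and 100% = median of 100 nM tunicamycin wells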
PfHsp90 set2 = reduces growth (ATP signal) of yeast expressing P. falciparum Hsp90. S. cerevisiae expressing PfHsp90, BacTiter-Glo ATP, 48 h; yeast lacking PDR1 and PDR3 efflux regulators. inhibition, % at 9.4 µM. 0.32% of 310,000 active;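 active means every replicate shows inhibition above about 80%, whatever the replicate mean, limit read from the data; inconclusive means mean inhibition reaches the set limit but some replicate falls short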;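 further: 0% = DMSO neutral controls and 100% = 20 µM radicicol positive controls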
CaV13 FRET inh = Primary screen for inhibitors of IQ motif and Ca2+-dependent inactivation inhibitor domain binding in CACNA1D, Förster resonance energy transfer in living cells, …; HEK cells, CFP/YFP FRET ICDI-IQ, plate reader, 10 min; percent FRET-ratio fall versus neutral wells; inhibition, % at 12.3 µM; 0.098% of 340,000 active;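 active means mean replicate inhibition of at least 30% and at least 1% of replicates passing that level; inconclusive means only one of the two criteria is met; inactive means neither criterion is met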;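 further: 0% = median of the neutral control wells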
PvdQ inh = blocks Pseudomonas aeruginosa PvdQ acylase activity; inhibition, % at 10 µM; purified PvdQ acylase, fluorescence plate reader; AID 488965; 0.063% of 340,000 active; in the data active means inhibition above about 30%, passing the limit was not always enough; inconclusive means no clear call, values can overlap the other calls;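 further: 0% = vehicle neutral wells and 100% = reference inhibitor wells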
T cruzi repl = blocks replication of Trypanosoma cruzi. AID 1885. T. cruzi beta-gal in NIH3T3, luminescence, 90 h. inhibition, % (test concentration not listed). 1.4% of 300,000 active;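 active means mean inhibition across valid replicates above about 55%, limit read from the data; inconclusive means mean below that limit but half or more replicates reach it; inactive means mean below it, under half of replicates reach it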;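 further: signal also drops with host cell toxicity which is not excluded here; 0% = plate median of DMSO wells and 100% = zero luminescence signal; higher percent means less beta-gal luminescence so fewer parasites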
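System: NIH/3T3 fibroblasts plus reporter T. cruzi. Medium: DMEM plus 2% FBS. Probe or stimulus: 5000 reporter trypomastigotes per well. Compound: single 50 nL compound addition per well in DMSO. Incubation: co-culture of at least 90 h after 3 h attachment. Detection: GalScreen β-gal luminescence, detergent lysis, 60 min. Evaluation: parasite load inhibition, %.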
HSF1 activator = increases HSF-1 driven luciferase reporter signal | activation, % at 9 µM | NIH3T3-HGL HSF-1 luciferase reporter, MG132, 8 h; 100% = twice DMSO control signal | AID 504408 | 1.7% of 300,000 active;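 active means mean replicate activation of at least 50% with a set share of replicates each reaching 50%; inconclusive means only one of those two conditions met; inactive means mean below 50% and too few replicates reaching it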;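 further: 0% = median of the neutral control wells and 100% = twice that signal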
Numbers without * were called inactive; ? = inconclusive; . = no result given. Rows were chosen to be rich in hits. Some 3% of all compounds tested hit in one or more screens of this group.

SMILES | N-glyco inh | PfHsp90 set2 | CaV13 FRET inh | PvdQ inh | T cruzi repl | HSF1 activator
Cc1ccc(NC(=O)c2ccc(OCC3CCCO3)cc2)cc1Cl (centres undefined) | 1.1 | . | -5.4 | . | . | .
CC(=O)Nc1ccc(N(C(=O)Cc2c[nH]c3ccccc23)C(C(=O)NC2CCCCC2)c2ccco2)cc1 (centres undefined) | -2.1 | -2.3 | -5.1 | -5.8 | -3.9 | -1.9
Cc1cc(N2CCN(CC(C)(C)O)C[C@@H]2C)ccc1N1CCN(CC(C)(C)O)[C@@H](C)C1 | . | . | -9.9 | . | . | .
COc1ccc(NC(=O)C2CCCN2C(=O)NC2CCCCC2)cc1OC (centres undefined) | 0.1 | 26.1 | . | 0.7 | -7.1 | 7.5
CCc1cc2c(nc1CC)CCCN2CCOC | . | . | -10.2 | . | . | .
c1ccc(-c2cc(-c3nc4ccccc4[nH]3)c3ccccc3n2)cc1 | 2.1 | -1.8 | -4.1 | 3.8 | 54.6* | 3.8
O=C(Nc1ccc(Nc2ccccc2)cc1)c1ccccc1 | . | . | 6.6 | . | 15.9 | 32.4
CC(NCc1cc(Br)ccc1OCC(=O)NCc1ccccc1)c1ccccc1 (centres undefined) | -9.2 | 19.3 | -6.4 | -7.3 | 60.5* | 17.5
CN(C)c1ccc(C(=O)NCC2CCN(C(=O)C(=O)c3cccs3)CC2)cc1 | . | . | -10.5 | . | . | .
CCCCCCc1ccc(-c2ncc(N)cn2)cc1 | -1.5 | -0.9 | -10.8 | -19.2 | 39.5 | 51.2*
Cc1c(C(=O)NCc2ccc(Cl)c(Cl)c2)sc(=O)n1Cc1cccc(F)c1 | -5.0 | . | 39.1* | . | . | .
COc1cccc2sc(Nc3nc(-c4ccccn4)cs3)nc12 | -13.1 | 107.0* | . | -2.7 | 74.5* | 128.2*
COc1ccc(OC)c(Nc2nc(N)nc(CCl)n2)c1 | 0.9 | 16.7 | -16.7 | -11.8 | . | 3.1
Cc1nn(Cc2cccc(F)c2)c(C)c1NC(=O)c1ccc(COc2ccccc2Cl)cc1 | -9.7 | 13.8 | -4.8 | 2.9 | 57.3* | 49.8
CCOc1ccc2nc(S(=O)(=O)NC(=O)C3(C)CCN3C(=O)c3cc(C)n(C)n3)sc2c1 (centres undefined) | 1.6 | . | -12.5 | . | . | .
CN1C(=O)[C@@]2(O[C@H]3[C@H]4C=C[C@@H]([C@H]5C(=O)N(Cc6ccccc6)C(=O)[C@@H]45)N3C3=C2C(=O)CC3)c2ccccc21 | . | . | -12.0 | . | . | .
CC1(c2nnnn2Cc2ccccc2)CCC(=O)N1Cc1ccco1 (centres undefined) | . | . | -6.2 | . | . | .
O=C(COc1ccc(Cl)cc1)Nc1cccc(-c2ccc(N3CCOCC3)nn2)c1 | -5.2 | 19.8 | -5.9 | -3.6 | 16.0 | 55.3*
COc1ccc(NC(=O)C2(C)Cc3c(-c4ccc5c(c4)OCO5)ccnc3O2)cn1 (centres undefined) | 16.5 | . | -5.1 | . | . | .
COCCCOc1cc(NCc2ccccc2)c2ncn(C(C)C)c2c1 | -1.0 | -9.7 | 122.4* | -1.5 | . | .
Cc1cc(Oc2cccnc2)ccc1NC(=O)Cc1c[nH]c2ccccc12 | . | . | -2.6 | . | . | .
O=C(CCNc1ccc(Br)cc1)c1cccc([N+](=O)[O-])c1 | -3.3 | -17.0 | -5.9 | -20.6 | 1.1 | 65.6*
COc1ccc(CCC(=O)N2CCN(S(=O)(=O)c3ccc(C)cc3)CC2)cc1 | -0.8 | -23.5 | -2.2 | -13.2 | . | .
O=C(Nc1cccs1)Nc1nnc([C@@H]2C[C@H](O)[C@@H](CO)O2)s1 | 1.2 | . | -4.9 | . | . | .
COc1ccccc1CCn1cnc(-c2ccc(Cl)cc2)c1CC(C)C | . | . | -4.8 | . | . | .
SMILES | N-glyco inh | PfHsp90 set2 | CaV13 FRET inh | PvdQ inh | T cruzi repl | HSF1 activator
NC(=S)N/N=C\c1ccccc1OCc1ccccc1 | -3.2 | -7.1 | . | -4.3 | 55.0* | 11.4
CSc1ccccc1OCc1cc(C(=O)N(C)Cc2ccc(C)o2)no1 | 0.7 | -49.7 | -7.3 | -7.0 | -0.8 | 57.2*
O=C(Oc1ccc(N(C(=O)c2ccncc2)S(=O)(=O)c2ccc(F)cc2)cc1)c1ccncc1 | -1.3 | -15.3 | -6.7 | -3.1 | -12.5 | -5.4
CNC[C@@H]1OCc2cnnn2CCCC(=O)N([C@@H](C)CO)C[C@H]1C | . | . | -5.9 | . | . | .
COc1cc2c(cc1OC)[C@](C)(c1ccccc1)C[C@@H]2NCC=C(C)C | . | . | -9.0 | . | . | .
CCN(CC)c1ccc(C(=O)Nc2cccc(F)c2)cc1 | -8.2 | 11.7 | -5.0 | -17.0 | -8.0 | 60.8*
CCOC(=O)N1CCN(C(=O)C[C@@H]2C[C@@]3(C(=O)OCC)CCC=C3N(Cc3cccc4ccccc34)C2=O)CC1 | . | . | -4.4 | . | . | .
COc1ccc(-c2cn[nH]c2-c2ccc(OCc3ccc([N+](=O)[O-])cc3)cc2O)cc1OC | -6.8 | -36.4 | -16.6 | -9.0 | 52.3 | 56.6*
CC(CCc1ccccc1)NC(=O)c1ccc(NC(=O)c2ccccc2)cc1 (centres undefined) | 26.4* | 14.5 | -5.4 | -11.1 | -38.3 | -37.7
Cc1ccc(OCc2nc3ccccc3n2C(C(=O)Nc2c(C)cccc2C)C2CC2)cc1 (centres undefined) | . | . | -7.8 | . | . | .
COc1cccc(Nc2nc(N)nc(CCl)n2)c1 | 0.2 | -21.4 | -5.1 | -8.9 | 69.1* | 32.2
COc1ccc(Cl)cc1C(=O)O/N=C(\N)c1ccc(Cl)cc1 | 0.5 | 2.0 | -5.0 | -9.6 | -14.3 | -21.1
CCOCCn1c(COc2ccc(C)cc2)nc2ccccc21 | -2.7 | 20.9 | -2.7 | -16.0 | 15.3 | 75.9*
Nn1c(COc2ccc(Cl)cc2)nc2ccccc2c1=O | 2.1 | -14.6 | -5.8 | 1.7 | 3.5 | 85.6*
CCN1CCN(c2nc(C)c3c(n2)CC(C)CC3=O)CC1 (centres undefined) | -2.1 | -28.2 | -4.9 | -1.2 | 13.3 | 10.2
CCN1CCCc2cc(CN(CCN3CCOCC3)C(=S)Nc3ccc(OC)c(OC)c3)ccc21 | -1.1 | -5.3 | -1.4 | -7.5 | 45.0 | 14.8
COc1ccc(-n2c(=O)c3c4c(sc3n(CC(N)=O)c2=O)CCCCC4)cc1 | -0.2 | 24.9 | -2.1 | -25.9 | 16.8 | 51.9*
CCN(CC)CCN(C(=O)C1=COCCO1)c1nc2ccc(C)cc2s1 | 0.6 | -4.6 | -7.3 | 13.2 | 58.9* | 53.2*
Nc1ccccc1Nc1cc(-c2ccccc2)nn1-c1cccc(Cl)c1 | -2.4 | 33.7 | -4.5 | -21.1 | 58.3* | 4.0
O=C(Nc1ccncc1)Nc1cccc(Cl)c1 | -0.6 | 22.5 | -8.3 | -2.4 | 43.3 | 5.3
CCCCNc1ccc2c(c1)OC[C@@H](Cc1ccccc1)NS2(=O)=O | . | . | -6.7 | . | . | .
CC1(C)CCCN(Cc2c(O)ccc3c(=O)c(-c4nc5ccccc5s4)c(N)oc23)C1 | -5.6 | 16.6 | -2.5 | -12.3 | 53.7 | 79.4*
COc1cc(/C=N/N=C(N)N)ccc1OCc1ccc(Cl)cc1 | -19.4 | 15.8 | -5.0 | -8.5 | 87.0* | -43.5
COC(=O)c1ccc2nc(-c3ccc(OC)c(OC)c3)c(Cc3ccccc3C(F)(F)F)n2c1 | . | . | -8.6 | . | . | .
CCn1c(SCC(=O)Nc2ccc(C(C)=O)cc2)nc2c([nH]c3ccccc32)c1=O | 91.6* | -19.3 | -3.0 | -6.9 | 13.0 | 33.5
